According to ChEMBL document CHEMBL1671864, “First assessment in humans of the safety, tolerability, pharmacokinetics, and ex vivo pharmacodynamic antimalarial activity of the new artemisinin derivative artemisone” (Antimicrob Agents Chemother, 2008):
≈ marks a conversion by molar mass, not a printed value.

Assays:
[1] = system: Plasma; test: Ratio of AUC (0 to infinity) in healthy human plasma at 80 mg, po administered as four 20 mg immediate release tablets daily for 3 days during 10 hrs overnight fasting state measured after 1 day to AUC (0 to infinity) in healthy human plasma at 80 mg, po administered as four 20 mg immediate release tablets daily for 3 days during 10 hrs overnight fasting state measured after 3 day; assay type: ADME, organism-based; conditions: in vivo
How it was run: (§1)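 Healthy Caucasian men took tablets daily for 3 days with 240 ml water after 10-h fast. Plasma sampled 0.25–14 h after first and last doses, artemisone measured by LC/MS-MS. Accumulation ratio is Cmax or AUC0-∞ after last dose divided by that after first dose. Noncompartmental analysis, geometric means with 95% CI.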

[2] = Apparent oral clearance in healthy human at 40 mg, po administered as two 20 mg immediate release tablets daily for 3 days during 10 hrs overnight fasting state measured after 3 day; assay type: ADME, organism-based; conditions: in vivo
How it was run: (§2)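 Healthy Caucasian males took 40 mg (2×20-mg IR tablets) or 80 mg (4 tablets) orally daily for 3 days after a 10-h fast. Plasma parent drug was measured by LC/MS-MS from predose to 14 h after the first and third doses. Noncompartmental analysis: AUC by log-linear trapezoid extrapolated via kel, CL/F = dose/AUC, V/F = CL/F÷kel, geometric means.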

[3] = AUC in healthy human plasma at 40 mg, po administered as two 20 mg immediate release tablets daily for 3 days during 10 hrs overnight fasting state measured after 3 day; assay type: ADME, organism-based; set-up: dose 40 mg, time < 10 hr, route oral; how it was run: as §2
[4] = system: Homo sapiens; test: Toxicity in healthy human assessed as occurrence of changes in electrocardiogram parameters at 10 to 80 mg, po administered as single ascending doses during 10 hrs overnight fasting state; assay type: organism-based; conditions: in vivo
How it was run: (§3)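 Healthy Caucasian men received single ascending doses (10–40 mg solution, 80 mg tablets) or 3-day daily tablet courses, all fasting, with randomized placebo controls. Supine blood pressure, heart rate and resting 12-lead ECG were recorded before and after dosing.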

[5] = Mean residence time in healthy human at 80 mg, po administered as four 20 mg immediate release tablets daily for 3 days during 10 hrs overnight fasting state measured after 3 day; assay type: ADME, organism-based; conditions: in vivo
How it was run: (§4)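 Healthy Caucasian males took tablets once daily for 3 days with 240 ml water after a 10-h fast. Heparinised blood was drawn predose and at 0.25–14 h after the first and last doses. Plasma parent drug and metabolites M1–M3 were measured by LC/MS-MS (MRM, deuterated internal standard). Noncompartmental analysis gave Cmax observed, t1/2 = 0.693/kel and MRT = AUMC/AUC. Values are geometric means.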

[6] = AUC in healthy human plasma at 20 mg, po administered as single ascending doses as solution during 10 hrs overnight fasting state; assay type: ADME, organism-based; set-up: time < 10 hr, dose 20 mg, route oral
How it was run: (§5)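 Single ascending oral doses in healthy Caucasian men, given fasted (10-h overnight) with 240 ml water: 10, 20, 30 or 40 mg as oral solution, or 80 mg as IR tablets. Parent plasma levels by LC/MS-MS over 0.25–14 h. Noncompartmental analysis: kel by terminal-phase least-squares regression, AUC extrapolated to infinity, CL/F = dose/AUC, V/F = CL/F÷kel.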

[7] = Cmax in healthy human plasma at 80 mg, po administered as four 20 mg immediate release tablets daily for 3 days during 10 hrs overnight fasting state measured after 1 day; assay type: ADME, organism-based; set-up: dose 80 mg, route oral; how it was run: as §4
[8] = Apparent volume of distribution with respect to the bioavailability in healthy human at 40 mg, po administered as single ascending doses as solution during 10 hrs overnight fasting state; assay type: ADME, organism-based; conditions: in vivo, read-out: Vc/F; how it was run: as §5
[9] = AUC in healthy human plasma at 40 mg, po administered as single ascending doses as solution during 10 hrs overnight fasting state; assay type: ADME, organism-based; set-up: time < 10 hr, dose 40 mg, route oral; how it was run: as §5
[10] = Cmax in healthy human plasma at 40 mg, po administered as single ascending doses as solution during 10 hrs overnight fasting state; assay type: ADME, organism-based; set-up: dose 40 mg, route oral
How it was run: (§6)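 Healthy Caucasian male volunteers, single oral dose with 240 ml water after a 10-h overnight fast. Heparinised venous blood was drawn predose and at 0.25–14 h. Plasma was stored frozen. Parent drug and metabolites M1–M3 were measured by LC/MS-MS (MRM, deuterated internal standard). Noncompartmental analysis gave Cmax observed, t1/2 = 0.693/kel (terminal regression) and MRT = AUMC/AUC. Values are geometric means.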

[11] = Cmax in healthy human plasma at 80 mg, po administered as four 20 mg immediate release tablets daily for 3 days during 10 hrs overnight fasting state measured after 3 day; assay type: ADME, organism-based; set-up: dose 80 mg, route oral; how it was run: as §4
[12] = Half life in healthy human plasma at 80 mg, po administered as four 20 mg immediate release tablets daily for 3 days during 10 hrs overnight fasting state measured after 1 day; assay type: ADME, organism-based; how it was run: as §4
[13] = Half life in healthy human plasma at 80 mg, po administered as single immediate release tablets during 10 hrs overnight fasting state; assay type: ADME, organism-based; how it was run: as §6
[14] = system: Plasma; test: Ratio of Cmax in healthy human plasma at 80 mg, po administered as four 20 mg immediate release tablets daily for 3 days during 10 hrs overnight fasting state measured after 1 day to Cmax in healthy human plasma at 80 mg, po administered as four 20 mg immediate release tablets daily for 3 days during 10 hrs overnight fasting state measured after 3 day; assay type: ADME, organism-based; conditions: in vivo; how it was run: as §1
[15] = Apparent oral clearance in healthy human at 10 mg, po administered as single ascending doses as solution during 10 hrs overnight fasting state; assay type: ADME, organism-based; conditions: in vivo; how it was run: as §5
[16] = system: Homo sapiens; test: Toxicity in healthy human assessed as occurrence of clinically relevant changes in vital signs at 40 mg, po administered daily for 3 days as two 20-mg immediate-release tablets during 10 hrs overnight fasting state; assay type: organism-based; conditions: in vivo; how it was run: as §3
[17] = system: Homo sapiens; test: Toxicity in healthy human assessed as decrease in glutamate dehydrogenase level at 80 mg, po administered daily for 3 days as four 20-mg immediate-release tablets during 10 hrs overnight fasting state measured after 2 days last post treatment; assay type: organism-based; conditions: in vivo, 48 h
[18] = Apparent volume of distribution with respect to the bioavailability in healthy human at 80 mg, po administered as single immediate release tablets during 10 hrs overnight fasting state; assay type: ADME, organism-based; conditions: in vivo, read-out: Vc/F; how it was run: as §5
[19] = system: Homo sapiens; test: Toxicity in healthy human assessed as occurrence of changes in electrocardiogram parameters at 40 mg, po administered daily for 3 days as two 20-mg immediate-release tablets during 10 hrs overnight fasting state; assay type: organism-based; conditions: in vivo; how it was run: as §3
[20] = Tmax in healthy human plasma at 10 mg, po administered as single ascending doses as solution during 10 hrs overnight fasting state; assay type: ADME, organism-based
How it was run: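 Healthy Caucasian male volunteers, randomized within each dose group against placebo, given a single oral solution with 240 ml water after a 10-h overnight fast. Plasma sampled predose and at 0.25–14 h, quantified by LC/MS-MS (MRM, deuterated internal standard). Tmax read directly from individual noncompartmental concentration–time data.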

[21] = Apparent volume of distribution with respect to the bioavailability in healthy human at 40 mg, po administered as two 20 mg immediate release tablets daily for 3 days during 10 hrs overnight fasting state measured after 1 day; assay type: ADME, organism-based; conditions: in vivo, read-out: Vc/F; how it was run: as §2
[22] = system: Plasmodium falciparum; test: Antimalarial activity against Plasmodium falciparum K1 in human plasma assessed as inhibition of hypoxanthine uptake by intraerythrocytic malaria parasites by hypoxanthine incorporation assay; assay type: functional, organism-based
How it was run: (§7)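 K1 or TM90-C2A parasites were sorbitol-synchronized and cultured in RPMI 1640. Drug was diluted in drug-free human serum (0.04–40 ng/ml) or subject plasma was diluted twofold (8–8,192). Parasites were added at 2% hematocrit, 1% parasitemia (>95% rings), and [3H]hypoxanthine uptake was measured over 48 h. IC50 or ID50 came from concentration or dilution-response curves. Equivalent concentration = ID50 × IC50.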

[23] = system: Plasmodium falciparum; test: Antimalarial activity against Plasmodium falciparum TM90-C2A in human plasma assessed as inhibition of hypoxanthine uptake by intraerythrocytic malaria parasites by hypoxanthine incorporation assay; assay type: functional, organism-based; how it was run: as §7
[24] = Half life in healthy human plasma at 20 mg, po administered as single ascending doses as solution during 10 hrs overnight fasting state; assay type: ADME, organism-based; how it was run: as §6

Compound: C[C@H]1[C@H](N2CCS(=O)(=O)CC2)O[C@@H]2O[C@@]3(C)CC[C@H]4[C@H](C)CC[C@@H]1[C@@]24OO3 [ARTEMIFONE]
- Ratio [1]: 98.3%
- CL/F [2]: 3500 mL/min
- AUC at 10 h [3]: 191 ng·h/mL
- Activity [4]: Non-toxic
- MRT [5]: 3.53 h
- AUC at 10 h [6]: 65.7 ng·h/mL
- Cmax [7]: 155 ng/mL
- Vd/F [8]: 22.2 L/kg
- AUC at 10 h [9]: 118 ng·h/mL
- Cmax [10]: 83 ng/mL
- Cmax [11]: 130 ng/mL
- half-life [12]: 2.97 h
- half-life [13]: 2.79 h
- Ratio [14]: 84%
- CL/F [15]: 5640 mL/min
- Activity [16]: Non-toxic
- Activity [17]: Non-toxic
- Vd/F [18]: 14.5 L/kg
- Activity [19]: Non-toxic
- Tmax [20]: 0.25 h
- Vd/F [21]: 12.8 L/kg
- IC50 [22]: 0.6 ng/mL (≈ 1.49 nM)
- IC50 [23]: 0.64 ng/mL (≈ 1.59 nM)
- half-life [24]: 3.48 h
